From ChEMBL document CHEMBL5136960, “Discovery of sustainable drugs for Alzheimer's disease: cardanol-derived cholinesterase inhibitors with antioxidant and anti-amyloid properties” (RSC Med Chem, 2021)
Activity calls are given as the source filed them. The calls are words filed in the database; no cut-off is given here.

Legend:
Acetylcholinesterase [1] = target: T1, Acetylcholinesterase (Homo sapiens, UniProt P22303); experiment: Inhibition of AChE in human serum at 20 uM by Ellman's method; type: cell-free
T1 sequence (P22303 whole entry): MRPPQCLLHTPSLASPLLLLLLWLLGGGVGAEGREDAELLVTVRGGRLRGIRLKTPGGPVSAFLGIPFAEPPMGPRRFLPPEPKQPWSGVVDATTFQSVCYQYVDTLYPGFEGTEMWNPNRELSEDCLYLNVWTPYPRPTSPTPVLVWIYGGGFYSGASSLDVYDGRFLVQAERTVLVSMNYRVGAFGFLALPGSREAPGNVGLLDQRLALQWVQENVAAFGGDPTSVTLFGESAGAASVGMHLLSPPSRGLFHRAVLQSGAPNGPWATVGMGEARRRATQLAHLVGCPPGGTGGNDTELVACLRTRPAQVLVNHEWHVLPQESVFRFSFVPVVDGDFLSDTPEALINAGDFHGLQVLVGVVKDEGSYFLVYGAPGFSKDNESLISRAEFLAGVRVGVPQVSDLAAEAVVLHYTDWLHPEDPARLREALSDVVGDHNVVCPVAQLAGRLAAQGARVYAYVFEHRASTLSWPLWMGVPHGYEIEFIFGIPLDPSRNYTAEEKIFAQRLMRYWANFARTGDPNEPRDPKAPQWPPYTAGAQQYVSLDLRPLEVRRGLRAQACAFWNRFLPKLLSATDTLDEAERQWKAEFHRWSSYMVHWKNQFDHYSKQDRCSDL

Acetylcholinesterase [2] = target: T1, Acetylcholinesterase; experiment: Inhibition of AChE in human serum by Ellman's method; type: cell-free
Cholinesterase [3] = target: T2, Cholinesterase (Homo sapiens, UniProt P06276); experiment: Inhibition of BChE in human serum at 20 uM by Ellman's method; type: cell-free
T2 sequence (P06276 whole entry): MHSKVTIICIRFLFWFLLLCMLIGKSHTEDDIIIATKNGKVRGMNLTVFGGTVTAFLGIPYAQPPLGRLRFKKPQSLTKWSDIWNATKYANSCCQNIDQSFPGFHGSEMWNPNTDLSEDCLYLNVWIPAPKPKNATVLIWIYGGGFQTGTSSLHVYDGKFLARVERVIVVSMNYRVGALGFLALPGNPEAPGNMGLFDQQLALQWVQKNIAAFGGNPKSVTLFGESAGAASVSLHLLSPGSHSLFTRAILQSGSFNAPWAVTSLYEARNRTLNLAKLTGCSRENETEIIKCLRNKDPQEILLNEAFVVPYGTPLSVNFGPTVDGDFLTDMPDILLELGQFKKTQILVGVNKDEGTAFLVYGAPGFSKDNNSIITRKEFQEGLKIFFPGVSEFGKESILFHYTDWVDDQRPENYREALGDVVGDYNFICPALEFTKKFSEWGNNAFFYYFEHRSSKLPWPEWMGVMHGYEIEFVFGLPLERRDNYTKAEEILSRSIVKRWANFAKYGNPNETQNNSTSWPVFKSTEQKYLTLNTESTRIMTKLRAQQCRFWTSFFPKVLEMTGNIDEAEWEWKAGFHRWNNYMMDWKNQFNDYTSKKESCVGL
Method in brief: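 Human serum BChE, 0.02 U, in 0.1 M phosphate pH 8.0 with 340 μM DTNB and 5% methanol final. Compound preincubated with enzyme 20 min at 37 °C, then 550 μM butyrylthiocholine iodide added. Initial rate read as A412 over 240 s, with an enzyme-free blank. Percent inhibition at a single 20 μM. Mean of ≥2 independent experiments, each in triplicate.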

Cholinesterase [4] = target: T2, Cholinesterase; experiment: Inhibition of BChE in human serum by Ellman's method; type: cell-free
Method in brief: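 Human serum BChE, 0.02 U, in 0.1 M phosphate pH 8.0 with 340 μM DTNB and 5% methanol final. 20 min enzyme–compound preincubation at 37 °C, then 550 μM butyrylthiocholine iodide added. Rate from A412 slope over 240 s, blank-corrected. Five concentrations chosen to give 20–80% inhibition. IC50 taken from log concentration–inhibition curves. Mean of ≥2 independent triplicate experiments.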

[5] = target: Amyloid-beta precursor protein (Homo sapiens) (UniProt P05067); experiment: Inhibition of amyloid beta42 (unknown origin) aggregation assessed as non toxic aggregrates formation measured after 48 hrs TEM imaging analysis
Amyloid-beta precursor protein (Homo sapiens), sequence (P05067 whole entry): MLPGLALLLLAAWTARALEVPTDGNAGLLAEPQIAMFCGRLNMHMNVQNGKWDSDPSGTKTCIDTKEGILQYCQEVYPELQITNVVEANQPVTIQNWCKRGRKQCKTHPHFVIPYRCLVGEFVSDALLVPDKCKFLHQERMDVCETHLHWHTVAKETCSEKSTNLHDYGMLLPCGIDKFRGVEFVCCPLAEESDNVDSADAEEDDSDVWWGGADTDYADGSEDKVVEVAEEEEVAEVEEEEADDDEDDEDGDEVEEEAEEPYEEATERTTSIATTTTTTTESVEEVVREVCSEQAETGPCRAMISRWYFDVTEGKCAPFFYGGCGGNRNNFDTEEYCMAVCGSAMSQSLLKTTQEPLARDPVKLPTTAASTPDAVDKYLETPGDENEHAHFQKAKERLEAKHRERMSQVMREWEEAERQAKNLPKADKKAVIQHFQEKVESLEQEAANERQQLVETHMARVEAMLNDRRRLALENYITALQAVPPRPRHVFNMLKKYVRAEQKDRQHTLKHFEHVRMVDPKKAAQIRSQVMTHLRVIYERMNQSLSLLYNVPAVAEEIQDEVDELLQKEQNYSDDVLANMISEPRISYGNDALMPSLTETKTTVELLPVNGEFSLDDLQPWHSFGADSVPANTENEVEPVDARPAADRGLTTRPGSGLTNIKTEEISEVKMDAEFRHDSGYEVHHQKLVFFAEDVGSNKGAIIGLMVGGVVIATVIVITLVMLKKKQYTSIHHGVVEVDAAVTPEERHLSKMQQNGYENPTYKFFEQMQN
Method in brief: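 Synthetic Aβ42, freeze-dried, redissolved in PBS pH 7.4 to 60 µM and vortexed about 5 min. Compound added at 1:5 Aβ42:compound. A 20 µL aliquot applied to the grid for 2 min, negatively stained with 1% uranyl acetate for 2 min, dried and imaged by TEM at 120 kV.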

[6] = Antioxidant activity assessed as gallic acid equivalents by HORAC assay; type: functional
Method in brief: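 Hydroxyl radical scavenging (HORAC kit). Methanol stocks (2-4 mM) diluted to 50 µM in assay buffer. Sample and fluorescein incubated 30 min at room temperature, then hydroxyl radical initiator and Fenton reagent added. Fluorescence decay read at ex 480/em 530 nm. AUC minus blank, divided by AUC of 50 µM gallic acid minus blank, gives gallic acid equivalents.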

SH-SY5Y = experiment: Inhibition of TBH-induced reactive oxygen species production in human SHSY-5Y cells at 10 uM preincubated for 24 hrs followed by TBH addition by DCFH-DA staining based flow cytometry; type: functional, cell-based
HepG2 = experiment: Cytotoxicity against human HepG2 cells assessed as cell viability upto 10 uM for 24 hrs by MTT assay; type: toxicity, cell-based; conditions: hepg2, 24 h
Method in brief: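 HepG2 cells grown in DMEM with 10% FBS and penicillin/streptomycin at 37 °C, 5% CO2. Seeded at 5×10^3 cells/well and left to adhere overnight. Exposed 24 h to 1.25-10 µM, with DMSO vehicle as control. Then 300 µM MTT in DMEM for 2 h at 37 °C. Formazan dissolved in DMSO and read at 570 nm.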

[7] = Solubility of compound in 5% DMSO/PBS solution; type: physicochemical
[8] = Stability in plasma (unknown orgin) measured upto 60 mins; type: ADME, cell-free; conditions: 1 h
Method in brief: (§1)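 Pooled human plasma. Compound added from a 1 µM DMSO solution and incubated at 37 °C for 0, 15, 30, 60 or 120 min. Reaction stopped with cold acetonitrile containing internal standard, then centrifuged. Supernatant analysed by reverse-phase C18 HPLC-MS in positive mode. Compound/IS peak-area ratio at each time, relative to 0 min, gives percent remaining. Phosphate buffer pH 7.4 used as control matrix, rivastigmine as positive control.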

[9] = Stability in plasma (unknown orgin) measured after 120 mins; type: ADME, cell-free; conditions: read-out: Stability; method in brief: as §1

Row | SMILES | inhibition (Acetylcholinesterase [1]) [%] | IC50 (Acetylcholinesterase [2]) [µM] | inhibition (Cholinesterase [3]) [%] | IC50 (Cholinesterase [4]) [µM] | inhibition [5] | Activity [6] [equiv] | inhibition (SH-SY5Y) | Activity (HepG2) | solubility [7] [mM] | Stability [8] | remaining at 2 h [9] [%]
1 | OCCCCCCCCc1ccc(CN2CCCCCC2)c(O)c1 | < 10 | 785 | 77.1 | 4.62 | Active | 3.5 | Active | Non-Toxic | < 5 | Stable | 85
2 | CN(Cc1ccccc1)Cc1ccc(CCCCCCCCO)cc1O | 19.4 | – | 68.3 | 6.74 | Active | 3.7 | – | – | – | – | –
3 | CC(=O)N1CCN(Cc2ccc(CCCCCCCCO)cc2O)CC1 | < 10 | – | < 5 | – | – | 4.52 | – | – | – | – | –
4 | OCCCCCCCCc1ccc(CN2CCCC2)c(O)c1 | 31.1 | 47.6 | 59 | 13.3 | – | 4.88 | – | – | – | – | –
5 | COc1cc(/C=C/C(=O)O)ccc1O | – | – | – | – | – | 4.04 | – | – | – | – | –
6 | CCN(CC)Cc1ccc(CCCCCCCCO)cc1O | 12.4 | – | 50.5 | 17.5 | Active | 5.49 | – | – | – | – | –
7 | OCCCCCCCCc1ccc(CN2CCOCC2)c(O)c1 | < 5 | – | < 10 | – | Active | 9.73 | – | – | – | – | –
8 | OCCCCCCCCc1ccc(CN2CCSCC2)c(O)c1 | 12.1 | – | 16.6 | – | – | 4.38 | – | – | – | – | –
9 | OCCCCCCCCc1ccc(CN2CCCCC2)c(O)c1 | 40.5 | 30 | 73.5 | 6.12 | Active | 4.37 | Active | Non-Toxic | < 3.9 | Stable | 97
10 | OCCCCCCCCc1ccc(CN2CCNCC2)c(O)c1 | < 10 | – | 17.7 | – | – | 1.49 | – | – | – | – | –
11 | CN1CCN(Cc2ccc(CCCCCCCCO)cc2O)CC1 | < 5 | – | 10.6 | – | – | 4.8 | – | – | – | – | –
